STEP block – STEP phosphatase inhibitors, primary screen, biochemical, fluorescence intensity, uHTS; Tyrosine-protein phosphatase non-receptor type 5 (Homo sapiens), P54829; recombinant STEP, OMFP fluorogenic substrate; inhibition, % at 20 µM; 360,000 tested, 0.25% active; AID 588621, 2011;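 active = inhibition at 20 µM, scaled per plate between control wells, above about 37%, limit read from the data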;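 note: 0% = DMSO with enzyme and substrate and 100% = substrate only without enzyme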
Target sequence (P54829 whole entry, looked up): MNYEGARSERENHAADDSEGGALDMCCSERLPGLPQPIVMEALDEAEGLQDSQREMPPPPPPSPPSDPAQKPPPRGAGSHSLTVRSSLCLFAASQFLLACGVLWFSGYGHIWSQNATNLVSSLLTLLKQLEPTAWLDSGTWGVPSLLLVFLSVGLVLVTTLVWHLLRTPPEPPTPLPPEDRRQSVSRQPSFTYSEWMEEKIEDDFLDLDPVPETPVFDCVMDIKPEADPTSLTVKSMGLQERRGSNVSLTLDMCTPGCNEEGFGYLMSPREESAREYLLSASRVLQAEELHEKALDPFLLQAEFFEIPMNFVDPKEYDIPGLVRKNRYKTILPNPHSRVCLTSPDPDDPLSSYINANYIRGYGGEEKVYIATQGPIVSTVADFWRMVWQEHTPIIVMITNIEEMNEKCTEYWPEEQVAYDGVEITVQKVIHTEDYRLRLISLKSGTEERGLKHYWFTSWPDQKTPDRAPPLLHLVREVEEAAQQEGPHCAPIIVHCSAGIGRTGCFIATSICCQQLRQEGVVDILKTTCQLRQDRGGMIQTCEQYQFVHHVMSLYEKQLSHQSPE
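Assay system: isolated STEP enzyme / Timing: 20 min at room temperature, dark / Doses: 20 µM, 1% DMSO / Technique: fluorescence intensity, excitation 480 nm, emission 540 nm / Reagent: fluorogenic phosphatase substrate OMFP at 25 µM final / Measure: percent inhibition scaled to no-enzyme and uninhibited-enzyme controls, plate-pattern corrected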
F508del corr – F508del CFTR correction, initial screen, CFBE line, single point. CFBE cells, YFP halide quenching; stimulated with forskolin plus potentiator P3; % fluorescence drop versus neutral controls. AID 720511, 2013. activity (quench increase), % at 7.58 µM. 350,000 tested, 0.36% active;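 active = mean added fluorescence quench of at least 8% versus neutral control, with both replicates also reaching 8%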;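 note: cells transiently co-express mutant CFTR-F508del with the halide-sensitive YFP; corrector assay measuring rescue of mutant channel to the surface after 24 h compound exposure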
LMPTP block – LMPTP phosphatase inhibitors, primary screen, biochemical, fluorescence intensity, uHTS | Low molecular weight phosphotyrosine protein phosphatase (Homo sapiens), P24666 | inhibition, % at 20 µM | recombinant LMPTP-A, OMFP fluorogenic substrate | 360,000 tested, 0.22% active;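 active = compounds that cut the enzyme signal by at least half of the control window in the single-dose screen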;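 note: plate controls were DMSO wells with enzyme plus substrate for no effect and substrate without enzyme for full effect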
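Assay system: LMPTP-A enzyme. Input: 0.625 nM LMPTP-A final. Probe or stimulus: 400 µM OMFP. Compound dosing: single 20 µM dose. Schedule: 50 min dark incubation at room temperature. Detection: fluorescence intensity of OMFP turnover product. Read-out: percent inhibition versus substrate-only and uninhibited controls. Benchmarks: no-enzyme low control, uninhibited high control.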
Scp-1 inhibitor – Scp-1 phosphatase inhibitors, primary screen, biochemical, colorimetric, uHTS; AID 493091, 2011; Carboxy-terminal domain RNA polymerase II polypeptide A small phosphatase 1 (Homo …; inhibition, % at 20 µM; Recombinant Scp1, phosphopeptide, malachite green phosphate absorbance; 340,000 tested, 0.88% active;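 active = inhibition above about 50% at 20 µM, limit read from the data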;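 note: plate controls were DMSO wells with enzyme for no effect and wells lacking enzyme for full effect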
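Test system: SCP-1 catalytic domain; Buffer or medium: Acidic Tris acetate buffer with magnesium and detergent; Also added: Phosphorylated 17-residue peptide substrate; Compound: single 20 µM dose, 1% DMSO; Schedule: enzyme reaction 45 min at room temperature, colour 5 min, stabilisation 30 min; Signal: Phosphate-binding colour reagent, absorbance read at 630 nm.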
SUMO1-SIM PPI – modulators of SUMO1 protein-protein interactions, primary screen, biochemical, uHTS; Small ubiquitin-related modifier 1 (Homo sapiens), P63165; SUMO1 binding to a labelled peptide, TR-FRET, 1 h; inhibition, % at 20 µM; 360,000 tested, 0.33% active; AID 602429, 2012; in the data active = inhibition above about 37%
Target sequence (P63165 whole entry, looked up): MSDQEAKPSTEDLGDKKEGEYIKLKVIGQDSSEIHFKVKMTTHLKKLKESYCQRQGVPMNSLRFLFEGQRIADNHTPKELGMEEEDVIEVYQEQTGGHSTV
DNMT1 inh – human DNMT1 methyltransferase inhibitors, primary screen, biochemical, molecular beacon, fluorescence, HinP1I cleavage, uHTS | DNA (cytosine-5)-methyltransferase 1 (Homo sapiens), P26358 | inhibition (reported as % activation of signal), % at 10 µM | 360,000 tested, 0.83% active | AID 588458, 2011; in the data active = inhibition above about 50%
Numbers without * were called inactive; . = no result shown. Hits are enriched below; roughly 1.6% of the tested compounds scored in any of these assays.

SMILES	STEP block	F508del corr	LMPTP block	Scp-1 inhibitor	SUMO1-SIM PPI	DNMT1 inh
C=C1SC(Nc2c(C)cccc2C)=NC12CCCCC2	-0.7	2.8	0.3	-11.2	-4.8	5.1
CNC(=S)N/N=C/c1ccc(-c2ccc(C(=O)O)cc2)o1	4.2	-3.3	1.9	52.0*	2.2	13.2
CCCCC(=O)NC(c1ccc(C(C)C)cc1)c1ccc2cccnc2c1O (stereo unspecified)	2.4	-5.0	-0.5	-8.3	-0.3	-0.6
O=C(Nc1ccc(-c2nc3ccc(NC(=O)c4cccs4)cc3[nH]2)cc1)c1cccs1	41.6*	.	6.7	11.2	82.1*	14.5
Fc1ccccc1-c1nc(NC2CCCC2)c2ccccc2n1	-1.9	-2.9	69.6*	-1.6	0.3	1.1
CCOCCCNC(=O)C1CC(=O)N(CCc2ccccc2)C1 (stereo unspecified)	1.0	.	-1.2	-13.1	2.0	1.9
Cc1ccc(S(=O)(=O)/N=C2/C=C(Sc3ncn[nH]3)C(=O)c3ccccc32)cc1	1.9	.	8.3	25.3	92.8*	76.6*
CC(C)C(=O)N[C@H]1CCC2C3CC=C4C[C@@H](O)CC[C@]4(C)C3CC[C@@]21C (stereo partly specified)	1.0	-1.9	-1.2	-5.0	7.1	-2.8
CC(=O)NC(c1ccc(C(C)C)cc1)c1ccc2cccnc2c1O (stereo unspecified)	3.7	8.9*	2.9	-7.0	-1.7	-2.5
O=C(COC(=O)c1ccc(Cl)c(S(=O)(=O)N2CCOCC2)c1)Nc1ccc2[nH]c(=O)[nH]c2c1	-1.7	1.2	-0.5	3.2	83.6*	-1.6
C[C@H]1CCCCO[C@@H](CN(C)C(=O)Nc2ccccc2)[C@@H](C)CN([C@@H](C)CO)C(=O)c2cc(NC(=O)NC3CCCCC3)ccc2O1	.	0.6	.	.	.	.
C[C@H](CO)N1C[C@H](C)[C@H](CN(C)S(=O)(=O)c2ccc(Cl)cc2)Oc2c(NC(=O)c3ccc(-c4nccs4)cc3)cccc2C1=O	.	0.6	.	.	.	.
COc1cccc(N2CCN(C(=O)c3ccc(CS(=O)c4ccc(Cl)cc4)o3)CC2)c1 (stereo unspecified)	-1.1	8.4*	0.5	0.0	0.0	2.2
COc1cc(CCc2ccccc2)c(C(=O)O)c(O)c1CC=C(C)C	-3.7	0.2	0.9	-7.1	4.3	-11.5
COc1ccc(C2NC(=S)NC3=C2CCCC3=C2SCCS2)cc1 (stereo unspecified)	-0.9	10.5*	0.1	6.8	-9.8	-10.9
CC1CCc2c(sc(NC(=O)CSc3nnc(-c4ccccc4)o3)c2C#N)C1 (stereo unspecified)	1.7	.	65.5*	0.7	0.0	18.3
O=C(NCCN1CCCC1)c1ccc(Cn2c(=S)[nH]c3cc4c(cc3c2=O)OCO4)cc1	3.7	.	54.3*	0.4	4.6	33.1
c1ccc(CN2CCC(N3CCC(N4CCCCCC4)CC3)CC2)cc1	0.3	.	-5.7	-12.1	-33.2	-4.5
O=C(COC(=O)c1ccccc1)Nc1ncc([N+](=O)[O-])s1	10.6	1.8	65.2*	82.7*	58.0*	92.8*
C[C@@H]1CCCCO[C@@H](CN(C)C(=O)NC2CCCCC2)[C@H](C)CN([C@@H](C)CO)C(=O)c2cc(NS(=O)(=O)c3ccc(F)cc3)ccc2O1	.	-0.1	.	.	.	.
CCCc1nc2ccccc2c(C(=O)OCC(=O)N2CCc3ccccc32)c1CC	2.5	-2.4	4.1	-1.9	-2.0	-6.9
O=C(Nc1ccc(N2CCCC2)cc1)c1ccc(Cl)cc1Cl	1.8	1.3	-1.7	-1.6	5.2	17.7
COC1=CC(=O)c2c(ccc3ncnc(N)c23)C1=O	6.7	-2.1	8.6	-7.6	71.7*	103.2*
CCCNC(=O)Nc1ccc2c(c1)OC[C@H](C)N(C(=O)CC)C[C@H](C)[C@H](OC)CN(C)C2=O	.	0.3	.	.	.	.
O=C(c1ccc(F)cc1)N1CCOCC1	-3.7	7.3	-0.2	-6.0	-0.9	0.9
SMILES	STEP block	F508del corr	LMPTP block	Scp-1 inhibitor	SUMO1-SIM PPI	DNMT1 inh
Cc1cccc(C)c1NC(=O)NN1C(C)CCCC1C (stereo unspecified)	-3.0	-0.4	0.2	1.0	2.1	2.7
CCC(=O)Nc1ccc2c(c1)OC[C@H](C)N(CC1CCCCC1)C[C@H](C)[C@H](OC)CN(C)C2=O	.	0.3	.	.	.	.
CC(Nc1nc(-c2ccccc2F)nc2ccccc12)c1ccccc1 (stereo unspecified)	-0.5	-2.7	73.6*	1.4	0.8	-2.5
O=C(N/N=C/c1ccncc1)c1cc2c(ccc3ccccc32)o1	2.9	.	5.9	8.6	52.5*	-0.9
CCCOc1ccc(C(=O)NC(=S)N2CCN(c3ncc4c(=O)c(C(=O)O)cn(CC)c4n3)CC2)cc1	7.4	-0.4	70.0*	.	11.7	6.0
O=C(Nc1nnc(C2CCCCC2)s1)C1CC(=O)N(c2ccccc2)C1 (stereo unspecified)	1.8	0.1	-0.4	-2.3	1.0	-0.5
Cc1ccc(Nc2nc(-c3cccnc3)nc3ccccc23)cc1	-1.7	11.9*	7.5	-13.3	13.2	4.8
COc1ccc2c3c(n(C)c2c1)[C@@H](CO)N(C(=O)NC(C)C)CC31CN(CC2CCCC2)C1	.	1.6	.	.	.	.
O=C(NCC1CC1)[C@H]1[C@H](CO)[C@H]2Cn3c(ccc(-c4ccccc4)c3=O)[C@H]2N1CC1CC1	.	-1.5	.	.	.	.
O=C(C1CC1)N1C[C@@H]2[C@H](c3ccccc31)[C@@H](CO)N2S(=O)(=O)c1ccccc1	.	-2.6	.	.	.	.
O=C(Nc1ccc(C2=NCCN2)cc1)c1ccc(C(=O)Nc2ccc(C3=NCCN3)cc2)c(Cl)c1	2.8	2.5	59.3*	-17.5	86.8*	-29.1
O=C(N[C@H]1CC[C@H](CCn2cc(-c3ccccc3)nn2)O[C@@H]1CO)c1ccccc1F	.	0.3	.	.	.	.
C[C@H]1CN([C@@H](C)CO)C(=O)c2cccc(NC(=O)C3CCOCC3)c2O[C@@H]1CN(C)Cc1ccc(Cl)c(Cl)c1	.	0.0	.	.	.	.
CCOC(=O)c1c(NC(=O)COC(=O)c2ccc(O)cc2)sc(C(=O)N(C)C)c1C	0.9	-1.4	0.2	-3.4	11.6	-5.3
Cc1cc(C)cc(NC(=O)NN2C(C)CCCC2C)c1 (stereo unspecified)	-0.2	0.3	0.7	-3.0	54.4*	2.4
O=C(COC(=O)c1ccccc1OC(F)F)Nc1ccc2[nH]c(=O)[nH]c2c1	-2.8	4.1	-0.8	26.5	40.4*	-9.7
COc1ccc(C2NC(=S)NC(C)=C2C(=O)Nc2ccccn2)cc1 (stereo unspecified)	-1.5	1.1	-2.1	-5.7	56.9*	2.1
COC(=O)c1cc(C(=O)N2CCN(c3cccc(C)c3C)CC2)cc([N+](=O)[O-])c1	2.3	.	0.4	5.4	61.3*	-5.7
COc1ccc(C(C#N)CC(=O)c2ccc3c(c2)OCO3)cc1OC (stereo unspecified)	-2.7	14.1*	-2.9	.	-1.8	-5.4
COc1ccc(C2=NOC(C(=O)NCc3ccccc3)C2)cc1 (stereo unspecified)	-1.9	11.0*	-0.5	2.9	0.0	0.3
CCOC(=O)c1sc(Nc2nc(C)cc(C)n2)nc1C	4.3	12.9*	1.8	-2.2	-1.1	6.6
C[C@@H]1CN([C@@H](C)CO)C(=O)Cc2cc(NS(=O)(=O)c3ccccc3)ccc2O[C@@H]1CN(C)C	.	-2.0	.	.	.	.
O=C(CSc1nncs1)Nc1ccc2[nH]c(=O)[nH]c2c1	-2.7	-3.5	1.2	-5.8	65.6*	0.6

Screening results as filed in PubChem.
